Results on one compound are retold here after paper PMC7482441 (Pharmacological Research, 2020).

In series [1] the test system is TR (Transferrin receptor). Nature of the series: Circulating biomarker, baseline vs 4-week treatment. Type of series: in vivo, human. Particulars: 20 DMD patients, OLink, p-value 3.0e-6, FDR 0.0004.
In another series the test system is SCGB3A2. The description is as above. It counts as in vivo, human. Particulars: 20 DMD patients, OLink, p-value 1.3e-5, FDR 0.001.
The next series concerns CCL15. The series is described as above. It counts as in vivo, human. Particulars: 20 DMD patients, OLink, p-value 0.0003, FDR 0.17.
A further series deals with KLK6. The series is described as above. Type of series: in vivo, human. The following applies: 20 DMD patients, OLink, p-value 0.0004, FDR 0.20.
Another series concerns FAS. The description is as above. Type of series: in vivo, human. Particulars: 20 DMD patients, OLink, p-value 0.0007, FDR 0.24.
Series [2] deals with CK T (Creatine Kinase total). The series is described as above. Type of series: in vivo, human. Particulars: 20 DMD patients, Electrophoresis, p-value 0.0007, FDR 0.24.
The subject of another series is TNFα. Described as above. Type of series: in vivo, human. Particulars: 20 DMD patients, Luminex, p-value 0.0009, FDR 0.24.
In series [3] the test system is CK MM (Creatine Kinase MM isoform). Described as above. Type of series: in vivo, human. Particulars: 20 DMD patients, Electrophoresis, p-value 0.0009, FDR 0.24.
The next series concerns MCP1. Described as above. Type of series: in vivo, human. The following applies: 20 DMD patients, OLink, p-value 0.0016, FDR 0.39.
The subject of the next series is MB (Myoglobin). Described as above. Type of series: in vivo, human. Particulars: 20 DMD patients, OLink, p-value 0.0036, FDR 0.79.
The subject of a further series is skeletal muscle. In words: NMRI of skeletal muscle. Type of series: in vivo, human. The following applies: dose escalation, 4-week treatment. The procedure, abridged: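 NMRI of both lower limbs was acquired locally at baseline and week 4 of oral treatment (50–300 mg TID, 4 ascending-dose cohorts). Indices were water T2 and fat fraction in skeletal muscle. Descriptive statistics were produced per cohort.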

In a further series the test system is healthy male subjects. Particulars: earlier Merck KGaA phase I studies; cited from earlier work.
A further series deals with mdx mice. The following applies: short and long term studies in mdx mice; cited from earlier work.
The subject of series [4] is Golden Retriever muscular dystrophy (GRMD) dogs. The following applies: treatment in a preventing setting; cited from earlier work.
The subject of a further series is animal models. The following applies: cited from earlier work.
Series [5] has as its system sodium-proton exchanger isoform 1 (NHE-1). The following applies: cited from earlier work.

In the case of `[H]/N=C(\N)NC(=O)c1cc(S(C)(=O)=O)c(S(C)(=O)=O)cc1C` [Rimeporide], the “TR: Term (TRT, linear mixed effect model, Day 28 vs Day 0)” value in series [1] turned out to be 0.5252. Moreover, the “SCGB3A2: Term (TRT, linear mixed effect model, Day 28 vs Day 0)” value with SCGB3A2 is −0.5466. The “CCL15: Term (TRT, linear mixed effect model, Day 28 vs Day 0)” value in the series with CCL15 was −0.4489. The “KLK6: Term (TRT, linear mixed effect model, Day 28 vs Day 0)” value in the series on KLK6 is on record as −0.2612. Further, the “FAS: Term (TRT, linear mixed effect model, Day 28 vs Day 0)” value in the series on FAS is recorded as −0.2823. Moreover, the “CK T: Term (TRT, linear mixed effect model, Day 28 vs Day 0)” value in series [2] is listed as −0.3851. The “TNFα: Term (TRT, linear mixed effect model, Day 28 vs Day 0)” value in the series with TNFα is recorded as −0.1726. In addition, in series [3], the “CK MM: Term (TRT, linear mixed effect model, Day 28 vs Day 0)” value is listed as −0.3886. Moreover, the “MCP1: Term (TRT, linear mixed effect model, Day 28 vs Day 0)” value with MCP1 is recorded as −0.5675. The “MB: Term (TRT, linear mixed effect model, Day 28 vs Day 0)” value with MB (Myoglobin) is −0.6763. Moreover, in the series with skeletal muscle, the “NMRI indices in skeletal muscle” value is given as “No notable change”. Further, the maximum tolerated dose entry in the series on healthy male subjects is on record as “could not be defined”. Besides, in the series on mdx mice, the “effects in skeletal and cardiac muscles” value was “potent anti-inflammatory and anti-fibrotic effects”. In series [4], the cardioprotection result was “confirmed the cardioprotective role”. Besides, the “exposure/concentration range with an efficacious response” value with animal models was 500 to 2500 ng/mL. The NHE-1 inhibition result in series [5] was “potent and selective inhibitor”.
